Laboratory results taken from ChEMBL document CHEMBL4330056, “Synthesis and Cytotoxic and Antiviral Profiling of Pyrrolo- and Furo-Fused 7-Deazapurine Ribonucleosides” (J Med Chem, 2018).
Active and inactive are the calls of the source. The calls are words filed in the database; no cut-off is given here.

Legend:
[1] = tested on: Human alphaherpesvirus 1; test: Antiviral activity against human herpesvirus 1 HF infected in African green monkey Vero cells assessed as inhibited virus-induced cytopathic effect incubated for 3 days by XTT assay; type: functional, organism-based
[2] = tested on: HeLa S3; test: Antiproliferative activity against human HeLaS3 cells after 72 hrs by XTT assay; type: functional, cell-based; settings: HeLa S3, 72 h
[3] = tested on: Hepatitis C virus; test: Antiviral activity against Hepatitis C virus genotype 2a infected in human Huh-luc replicon cells after 3 days by luciferase assay; type: functional, organism-based, Hepacivirus hominis; settings: subtype 2a, 72 h
[4] = Cytotoxicity against human Hep2 cells assessed as reduction in cell viability after 3 days by CellTiter-Glo assay; type: cell-based; settings: HEp-2 cells
[5] = tested on: HL-60; test: Antiproliferative activity against human HL60 cells after 72 hrs by XTT assay; type: functional, cell-based; settings: HL-60, 72 h
[6] = tested on: A549; test: Antiproliferative activity against human A549 cells after 3 days by MTS assay; type: functional, cell-based; settings: A549, 72 h
[7] = tested on: BJ; test: Antiproliferative activity against human BJ cells after 3 days by MTS assay; settings: 72 h
[8] = target: T1, Adenosine kinase (Homo sapiens, UniProt P55263); test: Inhibition of recombinant human ADK using [3H]-adenosine as substrate after 20 mins by TLC scanner-based analysis relative to control
T1 sequence (P55263 whole entry): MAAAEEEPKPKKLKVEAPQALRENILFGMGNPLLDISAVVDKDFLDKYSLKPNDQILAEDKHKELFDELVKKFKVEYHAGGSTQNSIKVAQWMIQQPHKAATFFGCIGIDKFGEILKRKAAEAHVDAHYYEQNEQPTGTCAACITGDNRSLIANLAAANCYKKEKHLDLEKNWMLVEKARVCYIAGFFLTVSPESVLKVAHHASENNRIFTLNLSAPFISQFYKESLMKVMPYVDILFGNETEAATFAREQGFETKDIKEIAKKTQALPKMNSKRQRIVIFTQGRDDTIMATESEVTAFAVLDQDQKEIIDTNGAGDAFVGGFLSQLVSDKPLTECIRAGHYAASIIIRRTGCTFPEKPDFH
Summary of the method: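 ADK inhibition: 50 μM adenosine substrate with 10 μM test compound and 97 ng enzyme, 20 min at 37 °C.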

[9] = Antiproliferative activity against human CEM-DNR-bulk cells after 3 days by MTS assay; settings: 72 h
[10] = tested on: Coxsackievirus B3; test: Antiviral activity against Human coxsackie B3 Nancy infected in human HeLa cells assessed as inhibited virus-induced cytopathic effect incubated for 2 days by XTT assay; type: functional, organism-based
[11] = Antiproliferative activity against human K562-TAX cells after 3 days by MTS assay; type: functional, cell-based; settings: 72 h
[12] = tested on: CCRF-CEM; test: Antiproliferative activity against human CCRF-CEM cells after 3 days by MTS assay; type: functional, cell-based; settings: 72 h
[13] = tested on: HCT-116; test: Antiproliferative activity against p53 gene knocked out human HCT116 cells after 3 days by MTS assay; type: functional, cell-based; settings: HCT-116, 72 h
[14] = tested on: Human orthopneumovirus; test: Antiviral activity against Human respiratory syncytial virus A2 infected in Hep2 cells assessed as reduction in virus-induced cytopathic effect incubated for 4 days by CellTiter-Glo viability reagent based assay; type: functional, organism-based
[15] = tested on: dengue virus type 2; test: Antiviral activity against Dengue virus 2 Thailand/16681/84 infected in African green monkey Vero cells assessed as inhibition of virus replication incubated for 3 days by fluorescence microscopy; type: functional, organism-based
[16] = tested on: HCT-116; test: Antiproliferative activity against human HCT116 cells after 3 days by MTS assay; type: functional, cell-based; settings: HCT-116, 72 h
[17] = tested on: MRC5; test: Antiproliferative activity against human MRC5 cells after 3 days by MTS assay; settings: MRC5, 72 h
[18] = tested on: K562; test: Antiproliferative activity against human K562 cells after 3 days by MTS assay; type: functional, cell-based; settings: K562, 72 h
[19] = tested on: HepG2; test: Antiproliferative activity against human HepG2 cells after 72 hrs by XTT assay; type: functional, cell-based; settings: HepG2, 72 h
[20] = tested on: U2OS; test: Antiproliferative activity against human U2OS cells after 3 days by MTS assay; type: functional, cell-based; settings: 72 h
[21] = target: T1, Adenosine kinase; test: Substrate activity at recombinant human ADK assessed as compound phosphorylation at 50 uM after 20 mins in presence of [3H]-adenosine by UPLC; type: ADME
[22] = tested on: Influenza A virus; test: Antiviral activity against Influenza A virus (A/Mexico/4108/2009(H1N1)) infected in MDCK cells assessed as inhibited virus-induced cytopathic effect incubated for 2 days by XTT assay; type: functional, organism-based
[23] = tested on: Hepatitis C virus; test: Antiviral activity against Hepatitis C virus genotype 1b infected in human Huh-luc replicon cells after 3 days by luciferase assay; type: functional, organism-based, Hepacivirus hominis; settings: subtype 1b, 72 h

Cn1ccc2c3c(-c4ccco4)ncnc3n([C@@H]3O[C@H](CO)[C@@H](O)[C@H]3O)c21
Activity [1]: inactive | IC50 [2]: 2.97 µM | EC50 [3]: 0.77 µM | CC50 at 72 h [4]: 2.63 to 16.4 µM | IC50 [5]: 3 µM | IC50 [6]: 5.73 µM | IC50 [7]: 5.36 µM | IC50 [8]: 3.58 µM | IC50 [9]: 2.17 µM | Activity [10]: inactive | IC50 [11]: 2.4 µM | IC50 [12]: 1.36 µM | IC50 [13]: 4.01 µM | Activity [14]: inactive | Activity [15]: inactive | IC50 [16]: 3.82 µM | IC50 [17]: 5.89 µM | IC50 [18]: 4.03 µM | IC50 [19]: > 50 µM | IC50 [20]: 3.49 µM | Activity [21]: 0% | Activity [22]: inactive | EC50 [23]: 0.34 µM

CN(C)c1ncnc2c1c1c(ccn1C)n2[C@@H]1O[C@H](CO)[C@@H](O)[C@H]1O
Activity [1]: inactive | IC50 [2]: > 50 µM | EC50 [3]: > 44.4 µM | CC50 at 72 h [4]: > 44.4 µM | IC50 [5]: > 50 µM | IC50 [6]: > 50 µM | IC50 [7]: > 50 µM | IC50 [8]: > 10 µM | IC50 [9]: > 50 µM | Activity [10]: inactive | IC50 [11]: > 50 µM | IC50 [12]: > 50 µM | IC50 [13]: > 50 µM | Activity [14]: inactive | Activity [15]: inactive | IC50 [16]: > 50 µM | IC50 [17]: > 50 µM | IC50 [18]: > 50 µM | IC50 [19]: > 50 µM | IC50 [20]: > 50 µM | Activity [21]: 0% | Activity [22]: inactive | EC50 [23]: > 44.4 µM

Cn1ccc2c1c1c(-c3ccoc3)ncnc1n2[C@@H]1O[C@H](CO)[C@@H](O)[C@H]1O
Activity [1]: inactive | IC50 [2]: > 50 µM | EC50 [3]: 3.45 µM | CC50 at 72 h [4]: > 44.4 µM | IC50 [5]: > 50 µM | IC50 [6]: > 50 µM | IC50 [7]: > 50 µM | IC50 [8]: > 10 µM | IC50 [9]: > 50 µM | Activity [10]: inactive | IC50 [11]: > 50 µM | IC50 [12]: > 50 µM | IC50 [13]: 9 µM | Activity [14]: inactive | Activity [15]: inactive | IC50 [16]: 8.16 µM | IC50 [17]: > 50 µM | IC50 [18]: 0.94 µM | IC50 [19]: > 50 µM | IC50 [20]: 2.41 µM | Activity [21]: 9% | Activity [22]: inactive | EC50 [23]: 20.2 µM

Cn1ccc2c1c1c(-c3ccco3)ncnc1n2[C@@H]1O[C@H](CO)[C@@H](O)[C@H]1O
Activity [1]: inactive | IC50 [2]: > 50 µM | EC50 [3]: > 44.4 µM | CC50 at 72 h [4]: > 44.4 µM | IC50 [5]: > 50 µM | IC50 [6]: > 50 µM | IC50 [7]: > 50 µM | IC50 [8]: 7.12 µM | IC50 [9]: > 50 µM | Activity [10]: inactive | IC50 [11]: > 50 µM | IC50 [12]: > 50 µM | IC50 [13]: > 50 µM | Activity [14]: inactive | Activity [15]: inactive | IC50 [16]: > 50 µM | IC50 [17]: > 50 µM | IC50 [18]: > 50 µM | IC50 [19]: > 50 µM | IC50 [20]: 7.37 µM | Activity [21]: 11% | Activity [22]: inactive | EC50 [23]: 0.22 µM

Cn1ccc2c3c(-c4cc5ccccc5o4)ncnc3n([C@@H]3O[C@H](CO)[C@@H](O)[C@H]3O)c21
Activity [1]: inactive | IC50 [2]: > 50 µM | EC50 [3]: 15.5 µM | CC50 at 72 h [4]: 27.5 to 29.1 µM | IC50 [5]: > 50 µM | IC50 [6]: 35.4 µM | IC50 [7]: 44.7 µM | IC50 [8]: 0.47 µM | IC50 [9]: 30.6 µM | Activity [10]: inactive | IC50 [11]: 23 µM | IC50 [12]: 9.48 µM | IC50 [13]: 36.4 µM | Activity [14]: inactive | Activity [15]: inactive | IC50 [16]: 36.5 µM | IC50 [17]: 45.2 µM | IC50 [18]: 22.1 µM | IC50 [19]: > 50 µM | IC50 [20]: 28.9 µM | Activity [21]: 0% | Activity [22]: inactive | EC50 [23]: 7.83 µM

CN(C)c1ncnc2c1c1occc1n2[C@@H]1O[C@H](CO)[C@@H](O)[C@H]1O
Activity [1]: inactive | IC50 [2]: > 50 µM | EC50 [3]: > 44.4 µM | CC50 at 72 h [4]: > 44.4 µM | IC50 [5]: > 50 µM | IC50 [6]: > 50 µM | IC50 [7]: > 50 µM | IC50 [8]: > 10 µM | IC50 [9]: > 50 µM | Activity [10]: inactive | IC50 [11]: > 50 µM | IC50 [12]: > 50 µM | IC50 [13]: > 50 µM | Activity [14]: inactive | Activity [15]: inactive | IC50 [16]: > 50 µM | IC50 [17]: > 50 µM | IC50 [18]: > 50 µM | IC50 [19]: > 50 µM | IC50 [20]: > 50 µM | Activity [21]: 7% | Activity [22]: inactive | EC50 [23]: > 44.4 µM

OC[C@H]1O[C@@H](n2c3ccoc3c3c(-c4cc5ccccc5o4)ncnc32)[C@H](O)[C@@H]1O
Activity [1]: inactive | IC50 [2]: > 50 µM | EC50 [3]: > 44.4 µM | CC50 at 72 h [4]: > 44.4 µM | IC50 [5]: > 50 µM | IC50 [6]: 49.3 µM | IC50 [7]: > 50 µM | IC50 [8]: 0.336 µM | IC50 [9]: 37.1 µM | Activity [10]: inactive | IC50 [11]: 24.3 µM | IC50 [12]: 14.1 µM | IC50 [13]: 46.5 µM | Activity [14]: inactive | Activity [15]: inactive | IC50 [16]: 48.8 µM | IC50 [17]: > 50 µM | IC50 [18]: 39.6 µM | IC50 [19]: 2.83 µM | IC50 [20]: 37.8 µM | Activity [21]: 58% | Activity [22]: inactive | EC50 [23]: 5.34 µM

CSc1ncnc2c1c1ccn(C)c1n2[C@@H]1O[C@H](CO)[C@@H](O)[C@H]1O
Activity [1]: inactive | IC50 [2]: > 50 µM | EC50 [3]: 17 µM | CC50 at 72 h [4]: 36.8 to 44 µM | IC50 [5]: > 50 µM | IC50 [6]: > 50 µM | IC50 [7]: > 50 µM | IC50 [8]: > 10 µM | IC50 [9]: 28.2 µM | Activity [10]: inactive | IC50 [11]: 30 µM | IC50 [12]: 25.5 µM | IC50 [13]: > 50 µM | Activity [14]: inactive | Activity [15]: inactive | IC50 [16]: 35.9 µM | IC50 [17]: > 50 µM | IC50 [18]: 18 µM | IC50 [19]: > 50 µM | IC50 [20]: 27.4 µM | Activity [21]: 0% | Activity [22]: inactive | EC50 [23]: 5.98 µM

Cn1ccc2c3c(Cl)ncnc3n([C@@H]3O[C@H](CO)[C@@H](O)[C@H]3O)c21
Activity [1]: inactive | IC50 [2]: > 50 µM | EC50 [3]: > 44.4 µM | CC50 at 72 h [4]: > 44.4 µM | IC50 [5]: > 50 µM | IC50 [6]: > 50 µM | IC50 [7]: > 50 µM | IC50 [8]: > 10 µM | IC50 [9]: > 50 µM | Activity [10]: inactive | IC50 [11]: > 50 µM | IC50 [12]: > 50 µM | IC50 [13]: > 50 µM | Activity [14]: inactive | Activity [15]: inactive | IC50 [16]: > 50 µM | IC50 [17]: > 50 µM | IC50 [18]: > 50 µM | IC50 [19]: > 50 µM | IC50 [20]: > 50 µM | Activity [21]: 0% | Activity [22]: inactive | EC50 [23]: 36.4 µM
